ChEMBL document CHEMBL3044914, “Synthesis of novel 12-aryl-8,9,10,12-tetrahydrobenzo[a]xanthene-11-thiones and evaluation of their biocidal effects” (2012)
Values after ≈ are worked out from the molar mass of the structure shown.

Tests used:
Spodoptera litura [1] = assay: Insecticidal activity against Spodoptera litura third-instar larvae exposed to 0.1% compound on ventral side of larvae assessed as mortality after 24 hr post compound treatment by contact method; format: functional
Outline: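 Topical treatment of third-instar larvae aged 7 ± 1 day. Each treatment was run in triplicate with solvent as control. Mortality was recorded after 24 h.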

[2] = Inhibition of soil urease assessed as urea-N level at 1% compound level measured after 9 hr; details: concentration not given here
Outline: (§1)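 Soil from cultivated institute farm fields, 50 g air-dried per beaker, moisture kept daily with distilled water. Compound in acetone added at 1% of applied urea-N (0.1 mg); urea-alone control; completely randomized design, three replicates. 5 g samples taken at 9 and 27 h, extracted with 1 M sodium sulfate containing phenyl mercuric acetate to stop hydrolysis; urea-N estimated.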

[3] = Inhibition of soil urease assessed as urea-N level at 1% compound level measured after 27 hr; details: concentration not given here; outline: as §1
Spodoptera litura [4] = assay: Insect growth regulatory activity against Spodoptera litura third-instar larvae assessed as growth inhibition index at 0.1% measured after 24 hr post compound treatment by leaf-dip method; format: functional
Spodoptera litura [5] = assay: Insect growth regulatory activity against Spodoptera litura third-instar larvae assessed as normal adult level at 0.1% measured after 24 hr post compound treatment by leaf-dip method; format: functional
Spodoptera litura [6] = assay: Insect growth regulatory activity against Spodoptera litura third-instar larvae assessed as abnormal or dead larva level at 0.1% measured after 24 hr post compound treatment by leaf-dip method; format: functional
Outline: (§2)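 Third-instar larvae were reared on artificial diet, newly moulted and pre-weighed at 30–40 mg. The 0.1% solution was a stock, applied at different concentrations. Leaves on moistened filter paper in Petri dishes were sprayed with the test solution and dried. Ten larvae were placed per dish, in triplicate, with carrier-solvent controls. Larval weight, mortality, pupation, deformed pupae, intermediates, adult emergence and deformed adults were recorded after 24 h.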

Spodoptera litura [7] = assay: Insect growth regulatory activity against Spodoptera litura third-instar larvae assessed as abnormal pupa or dead pupa level at 0.1% measured after 24 hr post compound treatment by leaf-dip method; format: functional; outline: as §2
Spodoptera litura [8] = assay: Insect growth regulatory activity against Spodoptera litura third-instar larvae assessed as mortality at 0.1% measured after 24 hr post compound treatment by leaf-dip method; format: functional; outline: as §2
Spodoptera litura [9] = assay: Insecticidal activity against Spodoptera litura third-instar larvae fed on 0.1% compound pre-treated castor leaves assessed as mortality after 24 hr post compound treatment by feeding method; format: functional
Outline: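 Castor leaf was dipped for 2 s in a 0.1% solution, air-dried and placed on moist filter paper in 9 cm Petri plates. Third-instar larvae aged 7 ± 1 day were prestarved 4 h and released singly into each plate. There were thirty replications per treatment, with a solvent control. Mortality was scored at 24 h.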

Alternaria porri = assay: Antifungal activity against Alternaria porri by food poison technique; format: functional; details: read-out: ED50 (the source's name)
Fusarium oxysporum = assay: Antifungal activity against Fusarium oxysporum by food poison technique; format: functional; details: read-out: ED50 (the source's name)
Athelia rolfsii = assay: Antifungal activity against Athelia rolfsii by food poison technique; format: functional; details: Agroathelia rolfsii; read-out: ED50 (the source's name)
Macrophomina phaseolina = assay: Antifungal activity against Rhizoctonia bataticola by food poison technique; format: functional; details: read-out: ED50 (the source's name)

Structure (SMILES) | mortality (Spodoptera litura [1]) | inhibition [2] | inhibition [3] | growth inhibition (GI) (Spodoptera litura [4]) | Activity (Spodoptera litura [5]) | Activity (Spodoptera litura [6]) | Activity (Spodoptera litura [7]) | mortality (Spodoptera litura [8]) | mortality (Spodoptera litura [9]) | EC50 (Alternaria porri) | EC50 (Fusarium oxysporum) | EC50 (Athelia rolfsii) | EC50 (Macrophomina phaseolina)
CC1(C)C(C=C(Cl)Cl)C1C(=O)OC(C#N)c1cccc(Oc2ccccc2)c1 (stereo not drawn) [ALPHA-CYPERMETHRIN] | 100% | – | – | – | – | – | – | – | – | – | – | – | –
CC1(C)CC(=S)C2=C(C1)Oc1ccc3ccccc3c1C2c1ccc2ccccc2c1 (centres undefined) | 0% | 1% | 3% | 30% | 70% | 20% | 10% | 0% | 80% | 165 mg/L (≈ 393 µM) | 189 mg/L (≈ 448 µM) | 199 mg/L (≈ 473 µM) | 244 mg/L (≈ 580 µM)
CC1(C)CC(=S)C2=C(C1)Oc1ccc3ccccc3c1C2c1ccc(F)cc1 (centres undefined) | 10% | -3% | 0% | 50% | 50% | – | 0% | 0% | 40% | 199 mg/L (≈ 511 µM) | 260 mg/L (≈ 670 µM) | 358 mg/L (≈ 922 µM) | 345 mg/L (≈ 888 µM)
S=C1CCCC2=C1C(c1ccccc1Br)c1c(ccc3ccccc13)O2 (centres undefined) | 50% | 1% | -2% | 25% | 75% | 20% | 5% | 0% | 90% | 136 mg/L (≈ 322 µM) | 148 mg/L (≈ 352 µM) | 225 mg/L (≈ 535 µM) | 286 mg/L (≈ 678 µM)
COc1cc(C2C3=C(CC(C)(C)CC3=S)Oc3ccc4ccccc4c32)ccc1O (centres undefined) | 0% | -6% | 12% | 30% | 70% | 0% | 20% | 10% | 10% | 433 mg/L (≈ 1040 µM) | 438 mg/L (≈ 1050 µM) | 670 mg/L (≈ 1610 µM) | 567 mg/L (≈ 1360 µM)
Cc1ccc(C2C3=C(CC(C)(C)CC3=S)Oc3ccc4ccccc4c32)cc1 (centres undefined) | 10% | 33% | 12% | 50% | 50% | 10% | 10% | 30% | 20% | 385 mg/L (≈ 1000 µM) | 410 mg/L (≈ 1070 µM) | 321 mg/L (≈ 834 µM) | 489 mg/L (≈ 1270 µM)
CC1(C)CC(=S)C2=C(C1)Oc1ccc3ccccc3c1C2c1ccc(Cl)cc1 (centres undefined) | 30% | 35% | 18% | 70% | 30% | 10% | 20% | 40% | 40% | 311 mg/L (≈ 767 µM) | 245 mg/L (≈ 606 µM) | 280 mg/L (≈ 692 µM) | 334 mg/L (≈ 825 µM)
S=C1CCCC2=C1C(c1cccc(Cl)c1)c1c(ccc3ccccc13)O2 (centres undefined) | 30% | 6% | 2% | 60% | 40% | 20% | 10% | 30% | 60% | 268 mg/L (≈ 712 µM) | 320 mg/L (≈ 850 µM) | 426 mg/L (≈ 1130 µM) | 380 mg/L (≈ 1010 µM)
S=C1CCCC2=C1C(c1ccccc1)c1c(ccc3ccccc13)O2 (centres undefined) | 10% | 47% | 22% | 50% | 50% | 0% | 10% | 40% | 30% | 210 mg/L (≈ 613 µM) | 287 mg/L (≈ 839 µM) | 500 mg/L (≈ 1460 µM) | 438 mg/L (≈ 1280 µM)
COc1ccccc1C1C2=C(CC(C)(C)CC2=S)Oc2ccc3ccccc3c21 (centres undefined) | 15% | 24% | 6% | 60% | 40% | 20% | 10% | 30% | 30% | 418 mg/L (≈ 1040 µM) | 336 mg/L (≈ 838 µM) | 324 mg/L (≈ 810 µM) | 484 mg/L (≈ 1210 µM)
CCCCC(O)(Cn1cncn1)c1ccc(Cl)cc1Cl (centres undefined) [HEXACONAZOLE] | – | – | – | – | – | – | – | – | – | 25.5 mg/L (≈ 81.3 µM) | 20.6 mg/L (≈ 65.4 µM) | 13 mg/L (≈ 41.2 µM) | 334 mg/L (≈ 1060 µM)
CC1(C)CC(=S)C2=C(C1)Oc1ccc3ccccc3c1C2c1cccs1 (centres undefined) | 0% | 4% | -8% | 35% | 65% | 0% | 20% | 15% | 10% | 456 mg/L (≈ 1210 µM) | 375 mg/L (≈ 997 µM) | 457 mg/L (≈ 1210 µM) | 590 mg/L (≈ 1570 µM)
CC1(C)CC(=S)C2=C(C1)Oc1ccc3ccccc3c1C2c1cccc(Br)c1 (centres undefined) | 30% | 15% | 6% | 100% | 0% | 50% | – | 50% | 10% | 321 mg/L (≈ 714 µM) | 310 mg/L (≈ 689 µM) | 478 mg/L (≈ 1060 µM) | 475 mg/L (≈ 1060 µM)
COc1ccc(C2C3=C(CC(C)(C)CC3=S)Oc3ccc4ccccc4c32)cc1 (centres undefined) | 0% | 5% | -4% | 40% | 60% | 10% | 20% | 10% | 10% | 406 mg/L (≈ 1010 µM) | 279 mg/L (≈ 697 µM) | 365 mg/L (≈ 912 µM) | 478 mg/L (≈ 1190 µM)
CC1(C)CC(=S)C2=C(C1)Oc1ccc3ccccc3c1C2c1ccccc1 (centres undefined) | 20% | 5% | 5% | 75% | 35% | 0% | 15% | 50% | 20% | 336 mg/L (≈ 906 µM) | 326 mg/L (≈ 879 µM) | 525 mg/L (≈ 1420 µM) | 570 mg/L (≈ 1540 µM)
O=[N+]([O-])c1ccc(C2C3=C(CCCC3=S)Oc3ccc4ccccc4c32)cc1 (centres undefined) | 0% | 1% | -1% | 80% | 20% | 10% | – | 50% | 70% | 212 mg/L (≈ 547 µM) | 358 mg/L (≈ 923 µM) | 670 mg/L (≈ 1730 µM) | 555 mg/L (≈ 1430 µM)
